Laboratory results taken from ChEMBL document CHEMBL1142894, “Preparation of 5-aryl-3-alkylthio-l,2,4-triazoles and corresponding sulfones with antiinflammatory-analgesic activity” (Bioorg Med Chem, 2007).
Active and inactive are the calls of the source. No cut-off for these calls is given here.

What was measured:
Mus musculus [1] = experiment: Inhibition of carrageenan-induced paw edema in Swiss albino mouse at 50 mg/kg, po after 270 mins relative to control; type: functional; conditions: 4.5 h
In short: (§1)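 Mice, n = 6 per group. Test agent given orally as a suspension in 0.5% sodium CMC in distilled water; controls received vehicle only. Afterwards, 0.5 mg/25 ll carrageenan in saline (154 mM NaCl) injected subplantar into the right hind paw, saline into the left. Right-minus-left footpad thickness measured by dial gauge caliper every 90 min for 6 h. Inhibition is relative to vehicle-control group means.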

Mus musculus [2] = experiment: Inhibition of carrageenan-induced paw edema in Swiss albino mouse at 50 mg/kg, po after 360 mins relative to control; type: functional; conditions: 6 h; in short: as §1
Mus musculus [3] = experiment: Antiinflammatory activity against carrageenan-induced paw edema in Swiss albino mouse assessed as swelling thickness at 25 mg/kg, po after 180 mins; type: functional
In short: (§2)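 Oral dosing in 0.5% CMC; vehicle to controls. Then carrageenan (0.5 mg/25 ll, freshly suspended in 154 mM saline) injected into the right hind paw subplantar tissue; saline into the left paw. Right-left footpad thickness difference measured by dial gauge calliper every 90 min over 6 h. Inhibition % is relative to vehicle control. n = 6; mean ± SEM.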

Mus musculus [4] = experiment: Analgesic activity against p-benzoquinone-induced abdominal constriction in Swiss albino mouse assessed as number of writhings at 50 mg/kg, po; type: functional, Abdomen
In short: (§3)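 Test samples given orally in 0.5% CMC; vehicle to controls. 60 min later, 2.5% (v/v) p-benzoquinone in distilled water, 0.1 ml/10 g, given i.p. Mice housed singly; writhes counted for 15 min starting 5 min after injection. Activity is % change from vehicle controls. n = 6; mean ± SEM.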

Mus musculus [5] = experiment: Antiinflammatory activity against carrageenan-induced paw edema in Swiss albino mouse assessed as swelling thickness at 25 mg/kg, po after 90 mins; type: functional; in short: as §2
Mus musculus [6] = experiment: Acute toxicity in Swiss albino mouse assessed as lethal effect at 200 mg/kg/day, po after 72 hrs; type: organism-based; parameters: route oral; conditions: in vivo
In short: (§4)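 Oral single dose suspended in 0.5% carboxymethylcellulose, given after a 24 h fast; food and water returned 1 h after dosing. Vehicle-only controls. Mice observed at 1 h, then once daily for 72 h, for toxic signs and mortality.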

Mus musculus [7] = experiment: Inhibition of carrageenan-induced paw edema in Swiss albino mouse at 25 mg/kg, po after 270 mins relative to control; type: functional; conditions: 4.5 h; in short: as §2
Mus musculus [8] = experiment: Acute toxicity in Swiss albino mouse assessed as lethal effect at 100 mg/kg/day, po after 72 hrs; type: organism-based; parameters: route oral; conditions: in vivo; in short: as §4
Mus musculus [9] = experiment: Inhibition of carrageenan-induced paw edema in Swiss albino mouse at 200 mg/kg, po after 360 mins relative to control; type: functional; conditions: 6 h; in short: as §2
Mus musculus [10] = experiment: Inhibition of carrageenan-induced paw edema in Swiss albino mouse at 25 mg/kg, po after 360 mins relative to control; type: functional; conditions: 6 h; in short: as §2
Mus musculus [11] = experiment: Inhibition of carrageenan-induced paw edema in Swiss albino mouse at 50 mg/kg, po after 90 mins relative to control; type: functional; conditions: 1.5 h; in short: as §1
Mus musculus [12] = experiment: Inhibition of carrageenan-induced paw edema in Swiss albino mouse at 200 mg/kg, po after 270 mins relative to control; type: functional; conditions: 4.5 h; in short: as §2
Mus musculus [13] = experiment: Analgesic activity against p-benzoquinone-induced abdominal constriction in Swiss albino mouse assessed as number of writhings at 25 mg/kg, po; type: functional, Abdomen; in short: as §3
Mus musculus [14] = experiment: Antiinflammatory activity against carrageenan-induced paw edema in Swiss albino mouse assessed as swelling thickness at 50 mg/kg, po after 270 mins; type: functional; in short: as §2
Mus musculus [15] = experiment: Analgesic activity against p-benzoquinone-induced abdominal constriction in Swiss albino mouse assessed as number of writhings at 200 mg/kg, po; type: functional, Abdomen; in short: as §3
Mus musculus [16] = experiment: Inhibition of p-benzoquinone-induced writhing in Swiss albino mouse at 100 mg/kg, po relative to control; type: functional
In short: (§5)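 Mice, n = 6 per group, dosed orally with a suspension in 0.5% sodium CMC. 60 min later, 0.1 ml/10 g of 2.5% […] p-benzoquinone in distilled water given ip. Abdominal writhes counted per animal for 15 min, starting 5 min after injection. Expressed as % change in mean writhing count versus vehicle controls.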

Mus musculus [17] = experiment: Antiinflammatory activity against carrageenan-induced paw edema in Swiss albino mouse assessed as swelling thickness at 100 mg/kg, po after 90 mins; type: functional; in short: as §2
Mus musculus [18] = experiment: Acute toxicity in Swiss albino mouse assessed as lethal effect at 50 mg/kg/day, po after 72 hrs; type: organism-based; parameters: route oral; conditions: in vivo; in short: as §4
Mus musculus [19] = experiment: Inhibition of p-benzoquinone-induced writhing in Swiss albino mouse at 200 mg/kg, po relative to control; type: functional; in short: as §5
Mus musculus [20] = experiment: Inhibition of carrageenan-induced paw edema in Swiss albino mouse at 100 mg/kg, po after 180 mins relative to control; type: functional; conditions: 3 h; in short: as §2
Mus musculus [21] = experiment: Antiinflammatory activity against carrageenan-induced paw edema in Swiss albino mouse assessed as swelling thickness at 50 mg/kg, po after 90 mins; type: functional; in short: as §2
Mus musculus [22] = experiment: Antiinflammatory activity against carrageenan-induced paw edema in Swiss albino mouse assessed as swelling thickness at 200 mg/kg, po after 90 mins; type: functional; in short: as §2
Mus musculus [23] = experiment: Gastric-ulcerogenic effect in Swiss albino mouse assessed as lesions at 25 mg/kg, po; type: functional, organism-based; parameters: dose 25 mg/kg
In short: (§6)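 Mice killed under deep ether anesthesia 3 h after the writhing test; the oral dose in 0.5% CMC was the one used in that test. Stomachs removed, opened along the great curvature and examined under a dissecting microscope for lesions or bleeding. Reported as ratio of ulceration; n = 6.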

Mus musculus [24] = experiment: Antiinflammatory activity against carrageenan-induced paw edema in Swiss albino mouse assessed as swelling thickness at 200 mg/kg, po after 270 mins; type: functional; in short: as §2
Mus musculus [25] = experiment: Antiinflammatory activity against carrageenan-induced paw edema in Swiss albino mouse assessed as swelling thickness at 50 mg/kg, po after 180 mins; type: functional; in short: as §2
Mus musculus [26] = experiment: Inhibition of carrageenan-induced paw edema in Swiss albino mouse at 100 mg/kg, po after 270 mins relative to control; type: functional; conditions: 4.5 h; in short: as §2
Mus musculus [27] = experiment: Inhibition of carrageenan-induced paw edema in Swiss albino mouse at 25 mg/kg, po after 180 mins relative to control; type: functional; conditions: 3 h; in short: as §2
Mus musculus [28] = experiment: Inhibition of carrageenan-induced paw edema in Swiss albino mouse at 200 mg/kg, po after 90 mins relative to control; type: functional; conditions: 1.5 h; in short: as §2
Mus musculus [29] = experiment: Antiinflammatory activity against carrageenan-induced paw edema in Swiss albino mouse assessed as swelling thickness at 200 mg/kg, po after 180 mins; type: functional; in short: as §2
Mus musculus [30] = experiment: Gastric-ulcerogenic effect in Swiss albino mouse assessed as lesions at 50 mg/kg, po; type: functional, organism-based; parameters: dose 50 mg/kg; in short: as §6
Mus musculus [31] = experiment: Inhibition of p-benzoquinone-induced writhing in Swiss albino mouse at 50 mg/kg, po relative to control; type: functional; in short: as §5
Mus musculus [32] = experiment: Antiinflammatory activity against carrageenan-induced paw edema in Swiss albino mouse assessed as swelling thickness at 100 mg/kg, po after 180 mins; type: functional; in short: as §2
Mus musculus [33] = experiment: Antiinflammatory activity against carrageenan-induced paw edema in Swiss albino mouse assessed as swelling thickness at 25 mg/kg, po after 360 mins; type: functional; in short: as §2
Mus musculus [34] = experiment: Inhibition of carrageenan-induced paw edema in Swiss albino mouse at 25 mg/kg, po after 90 mins relative to control; type: functional; conditions: 1.5 h; in short: as §2
Mus musculus [35] = experiment: Analgesic activity against p-benzoquinone-induced abdominal constriction in Swiss albino mouse assessed as number of writhings at 100 mg/kg, po; type: functional, Abdomen; in short: as §3
Mus musculus [36] = experiment: Inhibition of p-benzoquinone-induced writhing in Swiss albino mouse at 25 mg/kg, po relative to control; type: functional; in short: as §5
Mus musculus [37] = experiment: Acute toxicity in Swiss albino mouse assessed as lethal effect at 25 mg/kg/day, po after 72 hrs; type: organism-based; parameters: route oral; conditions: in vivo; in short: as §4
Mus musculus [38] = experiment: Antiinflammatory activity against carrageenan-induced paw edema in Swiss albino mouse assessed as swelling thickness at 50 mg/kg, po after 360 mins; type: functional; in short: as §2
Mus musculus [39] = experiment: Inhibition of carrageenan-induced paw edema in Swiss albino mouse at 100 mg/kg, po after 90 mins relative to control; type: functional; conditions: 1.5 h; in short: as §2
Mus musculus [40] = experiment: Antiinflammatory activity against carrageenan-induced paw edema in Swiss albino mouse assessed as swelling thickness at 25 mg/kg, po after 270 mins; type: functional; in short: as §2
Mus musculus [41] = experiment: Antiinflammatory activity against carrageenan-induced paw edema in Swiss albino mouse assessed as swelling thickness at 100 mg/kg, po after 270 mins; type: functional; in short: as §2
Mus musculus [42] = experiment: Inhibition of carrageenan-induced paw edema in Swiss albino mouse at 100 mg/kg, po after 360 mins relative to control; type: functional; conditions: 6 h; in short: as §2
Mus musculus [43] = experiment: Inhibition of carrageenan-induced paw edema in Swiss albino mouse at 50 mg/kg, po after 180 mins relative to control; type: functional; conditions: 3 h; in short: as §2
Mus musculus [44] = experiment: Antiinflammatory activity against carrageenan-induced paw edema in Swiss albino mouse assessed as swelling thickness at 200 mg/kg, po after 360 mins; type: functional; in short: as §2
Mus musculus [45] = experiment: Antiinflammatory activity against carrageenan-induced paw edema in Swiss albino mouse assessed as swelling thickness at 100 mg/kg, po after 360 mins; type: functional; in short: as §2

## CCSc1nc(-c2ccc(Cl)cc2)n[nH]1
Mus musculus [1]
  inhibition in vivo at 50 mg/kg: 29.3%
Mus musculus [2]
  inhibition in vivo at 50 mg/kg: 40.1%
Mus musculus [3]
  Activity: 49.9 10^-2mm
Mus musculus [4]
  Activity: 34.2
Mus musculus [5]
  Activity: 45.9 10^-2mm
Mus musculus [6]
  Activity: Non-toxic
Mus musculus [7]
  inhibition in vivo at 25 mg/kg: 16.9%
Mus musculus [8]
  Activity: Non-toxic
Mus musculus [9]
  inhibition in vivo at 200 mg/kg: 3.4%
Mus musculus [10]
  inhibition in vivo at 25 mg/kg: 17.1%
Mus musculus [11]
  inhibition in vivo at 50 mg/kg: 26.5%
Mus musculus [12]
  inhibition in vivo at 200 mg/kg: 2%
Mus musculus [13]
  Activity: 45.1
Mus musculus [14]
  Activity: 45.8 10^-2mm
Mus musculus [15]
  Activity: 44.8
Mus musculus [16]
  inhibition in vivo at 100 mg/kg: 28.5%
Mus musculus [17]
  Activity: 34.3 10^-2mm
Mus musculus [18]
  Activity: Non-toxic
Mus musculus [19]
  inhibition in vivo at 200 mg/kg: 12.8%
Mus musculus [20]
  inhibition in vivo at 100 mg/kg: 25.8%
Mus musculus [21]
  Activity: 39.1 10^-2mm
Mus musculus [22]
  Activity: 51.8 10^-2mm
Mus musculus [23]
  Activity: Active
Mus musculus [24]
  Activity: 63.5 10^-2mm
Mus musculus [25]
  Activity: 43.2 10^-2mm
Mus musculus [26]
  inhibition in vivo at 100 mg/kg: 30.8%
Mus musculus [27]
  inhibition in vivo at 25 mg/kg: 15.9%
Mus musculus [28]
  inhibition in vivo at 200 mg/kg: 2.6%
Mus musculus [29]
  Activity: 59.9 10^-2mm
Mus musculus [30]
  Activity: Active
Mus musculus [31]
  inhibition in vivo at 50 mg/kg: 33.5%
Mus musculus [32]
  Activity: 38.2 10^-2mm
Mus musculus [33]
  Activity: 59.7 10^-2mm
Mus musculus [34]
  inhibition in vivo at 25 mg/kg: 13.7%
Mus musculus [35]
  Activity: 33.8
Mus musculus [36]
  inhibition in vivo at 25 mg/kg: 12.3%
Mus musculus [37]
  Activity: Non-toxic
Mus musculus [38]
  Activity: 43.1 10^-2mm
Mus musculus [39]
  inhibition in vivo at 100 mg/kg: 23.4%
Mus musculus [40]
  Activity: 63.5 10^-2mm
Mus musculus [41]
  Activity: 40.7 10^-2mm
Mus musculus [42]
  inhibition in vivo at 100 mg/kg: 35.8%
Mus musculus [43]
  inhibition in vivo at 50 mg/kg: 27.3%
Mus musculus [44]
  Activity: 74.2 10^-2mm
Mus musculus [45]
  Activity: 44.2 10^-2mm
